Measured values reported in ChEMBL document CHEMBL1128374, “Preparation and in vitro activities of ethers of [D-serine]8-cyclosporin” (J Med Chem, 1995).
≈ marks a conversion by molar mass, not a printed value.

Columns and labels:
Type in all cases: functional
Mus musculus [1] = organism: Mus musculus; assay: In vitro efficacy to suppress lymphocyte proliferation as measured by the incorporation of a labeled precursor ([3H]- thymidine) into DNA in Mixed Lymphocyte reaction (MLR).
Procedure, shortened: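 Cells from spleens of female CBA mice aged 8–10 weeks (ca. 5 x 10^5). Compounds made up at 20 mg/mL in 9:1 (v/v) ethanol/Tween 80, then diluted in saline before adding to medium. Four concentrations per compound across 1.8–1000 ng/mL, in triplicate cultures. IC50 is the calculated concentration giving 50% inhibition of proliferation. Cyclosporin A run in parallel as control.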

Mus musculus [2] = organism: Mus musculus; assay: In vitro inhibition of interleukin-2 (IL-2) production induced by stimulating lymphocytes derived from mouse spleens with the […]; conditions: Spleen
Procedure, shortened: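 Compounds added with concanavalin A to the primary culture; supernatants collected at 48 h. IL-2 content measured by growth of IL-2-dependent CTLL cells, read as tritiated thymidine incorporation after 48 h. IC50 determined, with cyclosporin A run in parallel.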

Mus musculus [3] = organism: Mus musculus; assay: In vitro efficacy on humoral immune response by Mishell-Dutton assay (MD).
Procedure, shortened: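 Spleen lymphocytes from female OF1 mice (ca. 10 x 10^6) cultured 3 days with sheep erythrocytes (ca. 30 x 10^6) and test compound. Cells then plated on agar with fresh erythrocytes; plaques form by complement lysis. Read-out is the count of antibody-producing plaque-forming cells. Cyclosporin A run in parallel.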

SMILES | IC50 (Mus musculus [2]) | IC50 (Mus musculus [3]) | IC50 (Mus musculus [1])
C/C=C/C[C@@H](C)[C@@H](O)[C@H]1C(=O)N[C@@H](CC)C(=O)N(C)CC(=O)N(C)[C@@H](CC(C)C)C(=O)N[C@@H](C(C)C)C(=O)N(C)[C@@H](CC(C)C)C(=O)N[C@@H](C)C(=O)N[C@H](COCCOS(=O)(=O)c2ccc(C)cc2)C(=O)N(C)[C@@H](CC(C)C)C(=O)N(C)[C@@H](CC(C)C)C(=O)N(C)[C@@H](C(C)C)C(=O)N1C | 0.014 µg/mL (≈ 0.00988 µM) |  | 0.05 µg/mL (≈ 0.0353 µM)
C/C=C/C[C@@H](C)[C@@H](O)[C@H]1C(=O)N[C@@H](CC)C(=O)N(C)CC(=O)N(C)[C@@H](CC(C)C)C(=O)N[C@@H](C(C)C)C(=O)N(C)[C@@H](CC(C)C)C(=O)N[C@@H](C)C(=O)N[C@H](COC/C=C/COC(C)=O)C(=O)N(C)[C@@H](CC(C)C)C(=O)N(C)[C@@H](CC(C)C)C(=O)N(C)[C@@H](C(C)C)C(=O)N1C |  | 0.04 µg/mL (≈ 0.0301 µM) | 0.04 µg/mL (≈ 0.0301 µM)
C/C=C/C[C@@H](C)[C@@H](O)[C@H]1C(=O)N[C@@H](CC)C(=O)N(C)CC(=O)N(C)[C@@H](CC(C)C)C(=O)N[C@@H](C(C)C)C(=O)N(C)[C@@H](CC(C)C)C(=O)N[C@@H](C)C(=O)N[C@H](COCCOCCOCC(=O)OC(C)C)C(=O)N(C)[C@@H](CC(C)C)C(=O)N(C)[C@@H](CC(C)C)C(=O)N(C)[C@@H](C(C)C)C(=O)N1C |  | 0.53 µg/mL (≈ 0.377 µM) | 0.35 µg/mL (≈ 0.249 µM)
C/C=C/C[C@@H](C)[C@@H](O)[C@H]1C(=O)N[C@@H](CC)C(=O)N(C)CC(=O)N(C)[C@@H](CC(C)C)C(=O)N[C@@H](C(C)C)C(=O)N(C)[C@@H](CC(C)C)C(=O)N[C@@H](C)C(=O)N2CCCC[C@@H]2C(=O)N(C)[C@@H](CC(C)C)C(=O)N(C)[C@@H](CC(C)C)C(=O)N(C)[C@@H](C(C)C)C(=O)N1C |  |  | 0.029 µg/mL (≈ 0.0233 µM)
C/C=C/C[C@@H](C)[C@@H](O)[C@H]1C(=O)N[C@@H](CC)C(=O)N(C)CC(=O)N(C)[C@@H](CC(C)C)C(=O)N[C@@H](C(C)C)C(=O)N(C)[C@@H](CC(C)C)C(=O)N[C@@H](C)C(=O)N2COC[C@@H]2C(=O)N(C)[C@@H](CC(C)C)C(=O)N(C)[C@@H](CC(C)C)C(=O)N(C)[C@@H](C(C)C)C(=O)N1C |  |  | 0.118 µg/mL (≈ 0.0959 µM)
C/C=C/C[C@@H](C)[C@@H](O)[C@H]1C(=O)N[C@@H](CC)C(=O)N(C)CC(=O)N(C)[C@@H](CC(C)C)C(=O)N[C@@H](C(C)C)C(=O)N(C)[C@@H](CC(C)C)C(=O)N[C@@H](C)C(=O)N[C@H](COCCN=[N+]=[N-])C(=O)N(C)[C@@H](CC(C)C)C(=O)N(C)[C@@H](CC(C)C)C(=O)N(C)[C@@H](C(C)C)C(=O)N1C |  | 0.087 µg/mL (≈ 0.0676 µM) | 0.11 µg/mL (≈ 0.0854 µM)

The next lines start with results.

IC50 (Mus musculus [2]) | IC50 (Mus musculus [3]) | SMILES | IC50 (Mus musculus [1])
0.115 µg/mL (≈ 0.0914 µM) | 0.032 µg/mL (≈ 0.0254 µM) | C=CCOC[C@H]1NC(=O)[C@H](C)NC(=O)[C@H](CC(C)C)N(C)C(=O)[C@H](C(C)C)NC(=O)[C@H](CC(C)C)N(C)C(=O)CN(C)C(=O)[C@H](CC)NC(=O)[C@H]([C@H](O)[C@H](C)C/C=C/C)N(C)C(=O)[C@H](C(C)C)N(C)C(=O)[C@H](CC(C)C)N(C)C(=O)[C@H](CC(C)C)N(C)C1=O | 0.088 µg/mL (≈ 0.0699 µM)
> 0.1 µg/mL | 0.23 µg/mL (≈ 0.176 µM) | C=C(CCl)COC[C@H]1NC(=O)[C@H](C)NC(=O)[C@H](CC(C)C)N(C)C(=O)[C@H](C(C)C)NC(=O)[C@H](CC(C)C)N(C)C(=O)CN(C)C(=O)[C@H](CC)NC(=O)[C@H]([C@H](O)[C@H](C)C/C=C/C)N(C)C(=O)[C@H](C(C)C)N(C)C(=O)[C@H](CC(C)C)N(C)C(=O)[C@H](CC(C)C)N(C)C1=O | 0.27 µg/mL (≈ 0.207 µM)
 | 0.009 µg/mL (≈ 0.00705 µM) | C/C=C/C[C@@H](C)[C@@H](O)[C@H]1C(=O)N[C@@H](CC)C(=O)N(C)CC(=O)N(C)[C@@H](CC(C)C)C(=O)N[C@@H](C(C)C)C(=O)N(C)[C@@H](CC(C)C)C(=O)N[C@@H](C)C(=O)N[C@H](COCCCO)C(=O)N(C)[C@@H](CC(C)C)C(=O)N(C)[C@@H](CC(C)C)C(=O)N(C)[C@@H](C(C)C)C(=O)N1C | 0.02 µg/mL (≈ 0.0157 µM)
0.003 µg/mL (≈ 0.00241 µM) |  | C/C=C/C[C@@H](C)[C@@H](O)[C@H]1C(=O)N[C@@H](CC)C(=O)N(C)CC(=O)N(C)[C@@H](CC(C)C)C(=O)N[C@@H](C(C)C)C(=O)N(C)[C@@H](CC(C)C)C(=O)N[C@@H](C)C(=O)N2CCOC[C@@H]2C(=O)N(C)[C@@H](CC(C)C)C(=O)N(C)[C@@H](CC(C)C)C(=O)N(C)[C@@H](C(C)C)C(=O)N1C | 0.006 µg/mL (≈ 0.00482 µM)
0.012 µg/mL (≈ 0.00944 µM) |  | C=C1COC[C@@H]2C(=O)N(C)[C@@H](CC(C)C)C(=O)N(C)[C@@H](CC(C)C)C(=O)N(C)[C@@H](C(C)C)C(=O)N(C)[C@@H]([C@H](O)[C@H](C)C/C=C/C)C(=O)N[C@@H](CC)C(=O)N(C)CC(=O)N(C)[C@@H](CC(C)C)C(=O)N[C@@H](C(C)C)C(=O)N(C)[C@@H](CC(C)C)C(=O)N[C@@H](C)C(=O)N2C1 | 0.036 µg/mL (≈ 0.0283 µM)
0.01 µg/mL |  | C/C=C/C[C@@H](C)[C@@H](O)[C@H]1C(=O)N[C@@H](CC)C(=O)N(C)CC(=O)N(C)[C@@H](CC(C)C)C(=O)N[C@@H](C(C)C)C(=O)N(C)[C@@H](CC(C)C)C(=O)N[C@@H](C)C(=O)N2CC(OCC)OC[C@@H]2C(=O)N(C)[C@@H](CC(C)C)C(=O)N(C)[C@@H](CC(C)C)C(=O)N(C)[C@@H](C(C)C)C(=O)N1C (mixture of isomers) | 0.04 µg/mL
